Assay results gathered from unrelated publications.
Each line is one published result; the experiments were not run side by side.
Effect on: cell growth or viability

| SMILES | cell line | test | conditions | IC50 [µM] |
| --- | --- | --- | --- | --- |
| CCN(CC)C(=O)c1ncn2c(=O)n(C)nnc12 | U-118-MG | resazurin | 7 days | 80 |
| COc1cccc(C(=O)O[C@@H]2CN3Cc4c(cc5c(c4OC)OCO5)[C@@]24C=C[C@H](OC)C[C@@H]34)c1 | A2780 | WST-1 |  | > 10 |
| COc1cc(Nc2nccc(-c3cnn4nc(OC)ccc34)n2)cc(C(F)(F)F)c1 | U-118-MG | ATP luminescence |  | 0.12 |
| CC(C)c1cc(C(=O)N2Cc3ccccc3C2)c(O)c2[nH]nnc12 | UMUC3 | ATP luminescence | 72 h | > 100 |
| CC(=O)O[C@H]1C(=O)[C@@]2(C)[C@H]([C@H](OC(=O)c3ccccc3)[C@]3(O)C[C@H](OC(=O)[C@H](O)[C@@H](NC(=O)c4ccccc4)c4ccccc4)C(C)=C1C3(C)C)[C@]1(OC(C)=O)CO[C@@H]1C[C@@H]2O | LLC-PK1 | MTT | 72 h | 0.73 |
| CN1C(=O)c2cc(C(N)=O)nc3c(N)c(Cl)c(N)c1c23 | HCC44 |  |  | 15.3 |
| COc1cc([C@@H]2c3cc4c(cc3[C@@H](O[C@@H]3O[C@@H]5CO[C@@H](C)O[C@H]5[C@H](O)[C@H]3O)[C@H]3COC(=O)[C@H]23)OCO4)cc(OC)c1O | Caco-2 | MTS | 24 h | 21.8 |
| C[C@@H](Oc1cc(-c2cnn(C3CCNCC3)c2)cnc1N)c1c(Cl)ccc(F)c1Cl | RD |  | 72 h | 0.49 |
| COc1cccc2c1C(=O)c1c(O)c3c(c(O)c1C2=O)C[C@@](O)(C(=O)CO)C[C@@H]3O[C@H]1C[C@H](N)[C@H](O)[C@H](C)O1 | F180 | MTT | 48 h | 9.39 |
| O=Cc1ccc(CO)o1 | RD | WST-1 | 48 h | 60.6 |
| CC(C)c1cc(C(=O)N2Cc3ccccc3C2)c(O)c2c1CC=C2 | UMUC3 | ATP luminescence | 72 h | 51.3 |
| O=C(Nc1ccc(CN2CCOCC2)c(C(F)(F)F)c1)c1ccc(C#Cc2cccc3cnccc23)cn1 | IMR-90 | MTT |  | > 180 |
| CC(C)c1cc(C(=O)N2Cc3ccccc3C2)c(O)c2nc[nH]c12 | UMUC3 | ATP luminescence | 72 h | 53 |
| CCSC(=O)c1ncn2c(=O)n(C)nnc12 | U-118-MG | resazurin | 7 days | 165 |
| c1csc([I+]c2cccs2)c1 | Caco-2 | trypan blue | 48 h | ~0.5 |
| CNC(=O)c1cc(Oc2ccc(NC(=O)Nc3ccc(Cl)c(C(F)(F)F)c3)cc2)ccn1 | Swiss-3T3 | SRB |  | 0.427 |
| COc1cc(/C=C/C(=O)/C=C/c2c(C)nn(-c3cccc([N+](=O)[O-])c3)c2Cl)cc(OC)c1O | LLC-PK1 | MTT | 72 h | 15.4 |
| CC(C)c1cc(C(=O)N2Cc3ccccc3C2)c(O)c2c1C=CC2 | UMUC3 | ATP luminescence | 72 h | 59.4 |
| Cc1ccc(-c2nn(-c3ccc(S(C)(=O)=O)cc3)cc2/C=N\N=c2/[nH]c(-c3ccc([N+](=O)[O-])cc3)cs2)cc1 | F180 | MTT | 48 h | 99.5 |
| Cc1cccc(-n2ncc(Br)c(Br)c2=O)c1 | NCI-H2122 | resazurin | 96 h | 1.26 |
